CHRM5 PAM: positive allosteric modulators of human muscarinic M5 receptor | P08912 | 360,000 tested, 0.3% active | activation, % at 3 µM | CHO-K1 hM5, Fluo-8 calcium, ACh EC20 PAM; 0% = ACh EC20, 100% = ACh EC100 | AID 624038;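 active = activation above the run cutoff, the mean activation of all test compounds plus 3 SD, cut at about 18% in these data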
Target sequence (P08912 whole entry, looked up): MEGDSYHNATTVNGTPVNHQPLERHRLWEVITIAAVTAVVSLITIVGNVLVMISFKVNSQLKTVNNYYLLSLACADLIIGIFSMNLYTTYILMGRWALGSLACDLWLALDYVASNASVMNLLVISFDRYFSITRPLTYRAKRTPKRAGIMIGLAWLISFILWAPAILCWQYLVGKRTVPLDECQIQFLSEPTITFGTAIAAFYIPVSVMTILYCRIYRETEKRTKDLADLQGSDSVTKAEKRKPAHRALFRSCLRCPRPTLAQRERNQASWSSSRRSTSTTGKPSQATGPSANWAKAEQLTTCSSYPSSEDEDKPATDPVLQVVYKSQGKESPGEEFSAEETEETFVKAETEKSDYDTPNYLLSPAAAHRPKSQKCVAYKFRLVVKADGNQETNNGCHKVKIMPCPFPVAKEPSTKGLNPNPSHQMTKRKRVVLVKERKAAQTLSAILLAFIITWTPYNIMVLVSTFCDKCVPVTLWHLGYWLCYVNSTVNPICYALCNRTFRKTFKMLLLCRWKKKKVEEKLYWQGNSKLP
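System – CHO-K1 hM5 cells · Compound – 3 µM, single dose · Incubation – compound preincubation 140 s before EC20 acetylcholine addition · Technique – Fluo-8 calcium fluorescence · Measure – Max/basal fluorescence ratio as % of EC20–EC100 ACh window · Benchmarks – low control EC20 acetylcholine (0%), high control EC100 acetylcholine (100%) · Replication – singlicate, one well per test compound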
M5 ag: agonists of human muscarinic M5 receptor (CHRM5); activation, % at 3 µM; AID 624037; 360,000 tested, 0.19% active; CHO-K1 hM5 cells, Fluo-8 calcium fluorescence; 0% DMSO wells, 100% maximal acetylcholine response;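 active = activation above the run's mean over test compounds plus 3 SD, cut at about 23% in these data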;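 note: signal is peak over basal fluorescence ratio across the kinetic read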
M1 PAM: human CHRM1 positive allosteric modulation; CHO-K1 hM1, Fluo-8 calcium fluorescence, ACh EC20; 0% = ACh EC20, 100% = maximal ACh; 360,000 tested, 0.088% active; AID 588819; activation, % at 3 µM; P11229; in the data active = activation above about 19%, passing the limit was not always enough
M1 ag: agonists of human M1 muscarinic receptor; 360,000 tested, 0.33% active; AID 588814; P11229; CHO-K1 hM1, Fluo-8 calcium fluorescence, agonist mode; 0% DMSO, 100% acetylcholine EC100; activation, % at 3 µM;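 active = activation above the run's mean compound activation plus 3 SD, cut at about 16% in these data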;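 note: peak over basal fluorescence ratio within a 140 s kinetic read after compound addition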
CHRM5 antagonist: blocks acetylcholine activation of human M5 receptor | 360,000 tested, 0.59% active | CHO-hM5 cells, Fluo-8 calcium fluorescence, ACh EC80 | AID 624040 | P08912 | inhibition, % at 3 µM;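 active = inhibition above a per-plate cutoff, the mean of that plate's test compounds plus 3 SD, cut at about 27% in these data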;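 note: 0% = acetylcholine EC80 with DMSO and 100% = DMSO without agonist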
M1 antag: antagonists of human M1 muscarinic receptor. 360,000 tested, 1.3% active. AID 588852. inhibition, % at 3 µM. CHO-K1 hM1, Fluo-8 calcium fluorescence, ACh EC80 antagonist;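 active = percent inhibition above its own plate's cutoff, namely the mean of that plate's compound wells plus 3 SD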;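 note: peak over basal fluorescence ratio during 140 s after agonist addition; 0% = ACh EC80 plus DMSO and 100% = DMSO alone without agonist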
* marks the source's active call; other numbers are inactive results; ! = not active in a repeat. Most compounds without a hit are left out; they make up all but 2.2% or so of the library.

SMILES	CHRM5 PAM	M5 ag	M1 PAM	M1 ag	CHRM5 antagonist	M1 antag
CCC(CC)c1nnc(NC(=O)Cc2ccccc2[N+](=O)[O-])s1	-1	12	2	1	-4	-8
O=C1N/C(=N\S(=O)(=O)Cc2ccccc2)S/C1=C/c1cc([N+](=O)[O-])ccc1O	-38	89*	-9	29*	40*	37*
Cc1cccc(NC(=O)COC(=O)CC2CCCC2)c1C	0	0	10	1	-3	-1
C[N+](C)(C)CC/C=C1/c2ccccc2CSc2ccccc21	-26	-12	-24	-5	99*	96*
O=C(/C=C/c1ccco1)NC(=S)NNC(=O)c1ccco1	7	2	10	1	-5	-1
CN(C)Cc1ccc(F)cc1Sc1ccc(Cl)cc1Cl	-17	-7	-22	-10	-5	52*
Cc1ccc(S(=O)(=O)CCSc2cccc(C(=O)Nc3ccccc3C(=O)O)c2)cc1	4	3	37*	-2	-4	6
CCN1CCCC1CN(Cc1cc2ccc(C)cc2[nH]c1=O)C(=S)Nc1ccc(F)cc1 (configuration not stated)	14	22	12	-4	1	-12
COc1ccc(-c2cnc(SCC(=O)Nc3ccc4c(c3)OCO4)n2Cc2ccco2)cc1	-19	0	-12	1	22	5
OC1(c2cccs2)CN(c2ccc(Cl)cc2)C2=[N+]1CCCS2 (configuration not stated)	3	-5	9	-3	11	-9
CN(C)S(=O)(=O)c1cccc(NC(=O)COc2ccccc2C(=O)Nc2ccccc2)c1	-3	1	-23	2	12	41*
CCOC(=O)N1CCN(C(=O)c2ccc3c(=O)n(CCC4=CCCCC4)c(=O)[nH]c3c2)CC1	-8	-4	-23	-5	6	66*
O=C(Nc1ccccc1Cl)ON=C1c2ccccc2-c2ccccc21	-16	-7	8	-11	19	-4
O=C1N(Cc2cccc(Cl)c2)C[C@@H]2C[C@@H](c3ccsc3)N3CCC[C@@]123	-5	-10	-30	-12	-8	34*
COC(=O)C1CCN(C(=O)c2ccc(OC3CCN(Cc4ccccn4)CC3)cc2)CC1	1	-6	1	-8	4	4
Brc1ccc2c(c1)OCCOCCOc1cc(Br)ccc1OCCOCCOCCO2	-7	4	-21	-3	6	39*
O=c1c2cc([N+](=O)[O-])ccc2nc2n1CCCC2	-3	-3	3	-5	8	5
CCOC(=O)C1(Cc2cccc(Cl)c2)CCCN(C(=O)C2CC2)C1 (configuration not stated)	1	-7	5	0	-5	5
CN(c1ccc(OCC(=O)N2CCC(C(N)=O)CC2)cc1)S(=O)(=O)c1cccs1	0	2	5	-4	2	-6
O=C(NCCc1cn2ccccc2n1)c1cc(COc2ccc3ncccc3c2)on1	-32	6	-18	0	33*	33
CCOC(=O)c1c(C)[nH]c(C(=O)CN2C(=O)NC(C)(c3ccc(C)cc3)C2=O)c1C (configuration not stated)	2	27*	13	22*	5	2
CCCCN(C)CCCNC(=O)c1cn(CC)c2ccc(S(=O)(=O)N3CCc4ccccc4C3)cc2c1=O	-15	-13	-18	-7	17	43*
COc1ccc(CN(C(=O)c2snc(C(N)=O)c2N)C(C(=O)NC2CCCC2)c2ccc(OC)cc2)cc1 (configuration not stated)	-3	-6	-5	-9	20	3
CCCCCCC(C)OC(=O)Nc1cccc2ccccc12 (configuration not stated)	-1	-1	-2	-7	1	-1
NS(=O)(=O)c1cccc(NC(=O)CC23CC4CC(C2)CC(CC(=O)Nc2cccc(S(N)(=O)=O)c2)(C4)C3)c1	-6	-6	-2	-8	5	-5
SMILES	CHRM5 PAM	M5 ag	M1 PAM	M1 ag	CHRM5 antagonist	M1 antag
CCCCn1c(N)c(N(CCOC)C(=O)CN(C)CC(=O)Nc2ccc(Cl)c(Cl)c2)c(=O)[nH]c1=O	-4	1	11	-5	8	-4
O=C(Nc1ccccn1)c1ccccc1	-1	3	0	-2	22	1
Cc1cccc(C)c1-n1c(C)cc(/C=N\Nc2ccc([N+](=O)[O-])cn2)c1C	-20	-6	-14	-2	13	35*
CC(C)CNC(=S)NNC(=O)CC(C)O (configuration not stated)	18*	-2	-3	-5	-1	1
COc1ccc(N2CC(C(=O)OCC(=O)NCc3ccccc3)CC2=O)cc1 (configuration not stated)	-1	-2	4	-2	-5	-9
CCN(CC)C1CC(=O)N(c2cccc(Cl)c2)C1=O (configuration not stated)	10	0	13	-2	5	-8
Cc1cc(C)c(S(N)(=O)=O)c(C)c1N(C)S(=O)(=O)c1ccc(Cl)cc1	-3	-2	-13	0	10	40*
CCCOc1ccc(C(=O)NNC(=S)NC(=O)c2ccccc2)cc1	-21	78*	-38	115*	26	69*
Cc1ccccc1C(=O)N/N=C/c1ccc(Sc2ccccn2)o1	24*	2	7	3	23	-8
COc1ccccc1NS(=O)(=O)c1cccc(NC(=O)Nc2ccccc2)c1	-18	13	-21	6	59*	59*
Cc1ccc2c(c1)C1(SC(C)C(=O)N1c1ccc(Cl)cc1)C(=O)N2 (configuration not stated)	-23	-8	-26	-12	9	25
COc1ccc(COC(=O)CCCN=C2NS(=O)(=O)c3ccccc32)cc1F	-2	10	12	14	-6	-20
Cc1ccc(CNc2nc(NCc3ccccc3)nc3ccsc23)c(C)c1	-18	9	-15	5	28*	32
C=CCNc1nc(Nc2ccc(OC)cc2)nc(OC)n1	18*	-14	6	-2	-4	-7
O=C1/C(=C\c2cccnc2)Sc2ccccc21	9	7	16	19*	7	3
CCCCCCCCCCCCCCCC[n+]1cccc(C(=O)N(CC)CC)c1	-33	-8	-23	-3	43*!	57*
CCCCCNCc1ccc(Br)cc1	-4	-5	3	7	6	5
CCOc1ccc(NC2=C(Cl)C(=O)N(Cc3ccccc3)C2=O)cc1	-9	-2	-9	-6	0	14

Source: PubChem (The Scripps Research Institute Molecular Screening Center)
